# The entries come from a sample that favours hits as a whole.
# L major viab: Leishmania major promastigote growth inhibition, primary screen; AID 1063, 2008; inhibition, % at 10 µM; hit rate 9% among 200,000; Leishmania major promastigotes, resazurin fluorescence viability; in the data active = inhibition above about 50%;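 also: promastigotes grown with compound for 44 hours at 28 °C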
# T cruzi repl: inhibitors of intracellular T. cruzi growth, primary screen, luminescence, NIH3T3 host cells | T. cruzi beta-gal in NIH3T3, 90 h | hit rate 1.4% among 300,000 | inhibition, % (no concentration beside the values);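 active = mean inhibition across valid replicates above about 55%, limit read from the data; inconclusive = mean below that limit but half or more replicates reach it; inactive = mean below it, under half of replicates reach it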;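 also: signal also drops with host cell toxicity which is not excluded here; 0% = plate median of DMSO wells and 100% = zero luminescence signal; higher percent means less beta-gal luminescence so fewer parasites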
#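 assay system = mouse NIH/3T3 fibroblasts infected with β-gal-expressing T. cruzi Tulahuen C4 | input = 5,000 NIH/3T3 host cells per well | buffer or medium = DMEM plus 2% FBS | timing = 3 h host attachment, then at least 90 h co-culture | measured by = GalScreen luminescence, 60 min | evaluation = luminescence reflecting intracellular parasite burden, expressed as percent inhibition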
# Hsp70 act: Hsp70 transcriptional activators, primary screen, cell-based, HeLa, Hsp70 promoter luciferase, luminescence, 10 µM | HeLa Hsp70 promoter luciferase reporter; scaled: vehicle 0, proteasome-inhibitor control 100% | activation, % at 10 µM | hit rate 0.04% among 200,000 | AID 1203, 2008;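 active = activation above the mean across all tested compounds plus 3 SD, cutoff set per campaign, cut at about 5.5% in these data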;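 also: 100% = MG132 at 30 µM as the positive control and 0% = DMSO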
# HSF-1 act: HSF-1 activators, primary screen, NIH3T3-HGL cells, MG132 stress, luminescence, single point; hit rate 1.7% among 300,000; NIH3T3-HGL HSF-1 luciferase reporter, 8 h; 100% = twice DMSO control signal; AID 504408, 2011; activation, % at 9 µM;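 active = mean replicate activation of at least 50% with a set share of replicates each reaching 50%; inconclusive = only one of those two conditions met; inactive = mean below 50% and too few replicates reaching it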;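 also: 0% = median of the neutral control wells and 100% = twice that signal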
# HSF1 inh: HSF1 inhibitors in luciferase reporter cells, primary screen, cell-based, NIH3T3, luminescence; hit rate 0.77% among 300,000; activity change, negative = inhibition, % at 7.5 µM (by protocol); AID 2098, 2009; NIH3T3-HGL HSE-luciferase, MG132-induced, luminescence 8 h; hits give low values;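 active = more than half of replicate wells show activity change below -50%, luminescence cut by over half; inconclusive = some wells, but at most half, below -50%; inactive = no replicate well below -50%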;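 also: luciferase reports HSF-1 transcriptional activity via heat shock element; 0% = median of DMSO wells and -100% = zero luminescence signal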
# An asterisk follows results filed as active; ? = inconclusive; . = no result given.
SMILES,L major viab,T cruzi repl,Hsp70 act,HSF-1 act,HSF1 inh
O=C(CSC1=N/C(=C/c2ccc(Cl)c(Cl)c2)C(=O)N1c1ccccc1F)NC1CC1,24,10,0,25,-9
CC(=O)c1ccc(NC(=O)[C@@H]2CCCN2C(=O)OC(C)(C)C)cc1,.,-2,.,26,11
Cc1ccc2nc(N/N=C/c3ccccc3C#N)nc(-c3ccccc3)c2c1,62*,18,0,0,8
Cc1ccc(S(=O)(=O)N(CC(=O)N2CCCCCC2)c2ccccc2)cc1,75*,9,0,9,19
COc1ccc2cc(N=Cc3nc(-c4ccc(C)cc4)oc3O)cnc2c1,-1,-7,0,0,-3
Cc1ccc(C(=O)NC(=S)Nc2ccc(S(=O)(=O)N(C)c3ccccc3)cc2)cc1,-2,.,0,.,.
Cc1nn(CC(=O)Nc2ccc(Br)cc2F)c(=O)c2cccn12,.,4,.,-14,2
CC(C)SC1=NC(C)(C)C=C(/C=C/c2ccc(Cl)cc2Cl)N1,95*,18,0,82*,57
CCc1cccc(C)c1NC(=O)CC1Oc2ccc(C)cc2NC1=O (centres undefined),.,-1,.,-10,0
CC1CCC2C(=O)N(c3cccc(C(=O)Nc4ccccc4Cl)c3)C(=O)C2C1 (centres undefined),.,-9,.,9,1
CCc1ccc(CN2CCCC(CNC(=O)c3cccc(OC)c3OC)C2)cc1 (centres undefined),.,61*,.,10,-4
CCOc1ccc(Cn2c(=O)oc3ccccc32)cc1,.,-10,.,-1,12
C=CCNc1nc(C(=O)OCC(=O)c2ccc(Cl)cc2)cs1,.,-9,.,28,2
CC(=O)c1ccccc1C(=O)N1CCCC(N2CCN(Cc3ccc4c(c3)OCO4)CC2)C1 (centres undefined),.,-1,.,8,-3
COc1ccccc1N1CCN(C(=O)C2CCC(Cn3c(=S)[nH]c4ccccc4c3=O)CC2)CC1 (centres undefined),64*,26,0,-32,-15
COc1cccc(/C=N/NC(=O)C(C)n2nc(C)c([N+](=O)[O-])c2C)c1O (centres undefined),94*,-15,0,-5,-4
CC(/C=C/c1ccccc1)=N/NC(=O)c1cccc(Br)c1,72*,2,1,20,3
Cc1c(Cl)cccc1-c1ccc(/C=N/n2cnnc2)o1,69*,-13,0,8,4
O=C1/C(=C/Nc2cccc([N+](=O)[O-])c2)CCc2ccccc21,48,44,0,73*,37
O=C(CSc1nccc(=O)[nH]1)Nc1cc(C(F)(F)F)ccc1N1CCOCC1,.,-11,.,13,-7
CC1=C(C(=O)Nc2ccccc2F)C(c2ccsc2)C2=C(CC(c3ccccc3)CC2=O)N1 (centres undefined),16,56*,0,5,2
Cc1cccc(N2CCN(C(c3cccs3)c3nnnn3C(C)(C)C)CC2)c1C (centres undefined),76*,28,0,18,9
COC(=O)c1cc(S(=O)(=O)NCCc2ccccc2)c[nH]1,.,-2,.,-84,-81*
CCOC(=O)C1CCN(CC(O)COc2ccc(C(C)=O)cc2)CC1 (centres undefined),92*,-9,0,-1,-4
O=C(CON=C1c2ccccc2-c2ccccc21)NC12CC3CC(CC(C3)C1)C2,12,22,0,4,2
SMILES,L major viab,T cruzi repl,Hsp70 act,HSF-1 act,HSF1 inh
COc1cc(C(C)=O)ccc1Oc1ncccn1,.,-8,.,-9,-10
C=CCN1C(=O)C2(OCCO2)c2cc(C)ccc21,.,24,.,-15,1
Cc1[nH]c2ccccc2c1C(O)CN1CCN(c2cccc(C(F)(F)F)c2)CC1 (centres undefined),60*,42,0,22,9
CSc1ccc(S(=O)(=O)NCC(=O)OCC(=O)N(C)Cc2ccccc2)cc1[N+](=O)[O-],.,-6,.,-3,-8
CCOC(=O)c1[nH]n(-c2ccc(Cl)cc2)c(=O)c1C,52*,0,0,-1,2
COCCN1CC(O)=C(c2nc3ccccc3c(=O)[nH]2)C1=N,8,-6,0,-8,-4

# Compound activity: PubChem BioAssay, several laboratories
